Measured values published in article PMC4788500 (Structure (London, England : 1993), 2015).
Where a chain is given by its changes, count along the chain named. One block for each molecule: values may come before it.

What was measured:
[1] = target: T1, ASAP1 PH domain, arginine 360 mutant (Mus musculus, UniProt Q9QWY8, R360Q); assay: diC4-PtdIns; format: binding; conditions: canonical-site mutant
T1 sequence (Q9QWY8 325-451 R360Q): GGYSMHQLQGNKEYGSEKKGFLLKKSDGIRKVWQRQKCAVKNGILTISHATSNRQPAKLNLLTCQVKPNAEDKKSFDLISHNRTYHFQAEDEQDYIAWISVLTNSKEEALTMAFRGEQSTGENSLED
Summary of the method: (§1)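 ASAP1 PH domain, wild-type or site-directed mutant, is used at 1 µM and mixed with varying diC4-PtdIns(4,5)P2 in 20 mM HEPES pH 7.4, 100 mM NaCl. Tryptophan fluorescence spectra are recorded with excitation at 280 nm and emission at 310–450 nm. Signal is normalized to fluorescence without diC4-PtdIns(4,5)P2 and plotted against lipid concentration.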

ASAP1 [2] = target: T2, ASAP1 (Mus musculus, UniProt Q9QWY8); conditions: cited from earlier work
T2 sequence (Q9QWY8 325-724): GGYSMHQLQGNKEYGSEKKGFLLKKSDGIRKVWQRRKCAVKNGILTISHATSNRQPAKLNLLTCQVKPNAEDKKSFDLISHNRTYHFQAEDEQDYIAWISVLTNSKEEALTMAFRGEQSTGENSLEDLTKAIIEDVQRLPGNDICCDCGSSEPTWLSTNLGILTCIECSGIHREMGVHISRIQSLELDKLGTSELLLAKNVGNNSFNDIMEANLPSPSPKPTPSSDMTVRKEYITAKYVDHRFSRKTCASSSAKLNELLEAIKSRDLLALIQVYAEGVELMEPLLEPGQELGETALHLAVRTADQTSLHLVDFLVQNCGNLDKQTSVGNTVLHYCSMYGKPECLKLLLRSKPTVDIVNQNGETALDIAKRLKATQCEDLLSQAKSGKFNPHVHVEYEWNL

[3] = target: T3, ASAP1 PH domain, lysine 355 mutant (Mus musculus, UniProt Q9QWY8, K355N); assay: diC4-PtdIns; format: binding; conditions: atypical-site mutant
T3 sequence (Q9QWY8 325-451 K355N): T1 sequence (Q9QWY8 325-451 R360Q) with K31N, Q36R
Summary of the method: as §1

ASAP1 [4] = target: T2, ASAP1; assay: Anionic phospholipid dependence of ASAP1; format: biochemical; conditions: LUVs; from C50 values
Summary of the method: (§2)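 Construct is PZA, the PH–Arf GAP–ankyrin repeat fragment of ASAP1, prepared as previously described. It is titrated into reactions with myrArf1·GTP as substrate and LUVs of the indicated lipid composition (e.g. 15% PtdSer, 10% PtdIns(4,5)P2, or both). Reactions run 3 min. Percent of Arf-bound GTP hydrolyzed is plotted against PZA concentration. C50 is the PZA concentration giving 50% hydrolysis, estimated from three experiments.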

PLCδ1 PH domain = target: T4, PLCδ1 PH domain (Rattus norvegicus, UniProt P10688); assay: Isothermal titration calorimetry, PLCδ1 PH domain; format: binding; conditions: read-out: dissociation constant (KD) by ITC; PBS, 25°C; three independent experiments
T4 sequence (P10688 11-140): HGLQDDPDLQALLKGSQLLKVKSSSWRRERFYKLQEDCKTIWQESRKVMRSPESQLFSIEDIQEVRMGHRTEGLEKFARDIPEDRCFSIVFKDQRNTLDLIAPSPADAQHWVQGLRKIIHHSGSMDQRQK

PdZA = assay: Displacement of PdZA from PtdSer/PtdIns; format: binding; conditions: vesicles with 5 or 12.5 µM PtdIns(4,5)P2, 15% PtdSer
myrArf1·GTP = format: biochemical; conditions: absence of anionic phospholipid
Summary of the method: as §2

binding compared with wild-type protein (tryptophan fluorescence) [1]: reduced binding
binding compared with wild-type protein (tryptophan fluorescence) [3]: no effect on binding
Molecule: CCCC(=O)OC[C@H](COP(=O)(O)O[C@@H]1[C@H](O)[C@H](O)[C@@H](OP(=O)(O)O)[C@H](OP(=O)(O)O)[C@H]1O)OC(=O)CCC [diC4-PtdIns(4,5)P2, dibutyryl PtdIns(4,5)P2]
increase of ASAP1 activity at saturating concentrations (ASAP1 [2]; soluble lipid, no bilayer, ref Che et al., 2005): 2- to 4 fold

increase of GAP activity compared with no anionic lipid (ASAP1 [4]): 15 fold
Molecule: phosphatidylserine [PtdSer]

increase of GAP activity compared with PtdSer alone (ASAP1 [4]): ~1,500 fold
increase of GAP activity compared with no anionic lipid (ASAP1 [4]): approximately 20,000 fold
Molecule: Phosphatidylinositol 4,5-bisphosphate [PtdIns(4,5)P2]
increase of ASAP1 enzymatic activity on binding to the PH domain (ASAP1 [2]; ref Kam et al., 2000): approximately 10,000 fold

Molecule: O=P(O)(O)O[C@@H]1[C@H](O)[C@H](O)[C@@H](OP(=O)(O)O)[C@H](OP(=O)(O)O)[C@H]1O [Ins(1,4,5)P3, inositol 1,4,5-trisphosphate]
Kd (PLCδ1 PH domain): 180 ± 30 nM
Ins(1,4,5)P3 concentration displacing half of the protein from LUVs (PdZA): less than half the PtdIns(4,5)P2 concentration

B1: Wild-type: His10-[325–724]ASAP1: fragment of ASAP1 comprising the PH, Arf GAP, and Ankyrin repeat domains (protein, UniProt Q9ULH1 325-724, looked up, fragment)
chain: SEKKGYLLKKSDGIRKVWQRRKCSVKNGILTISHATSNRQPAKLNLLTCQVKPNAEDKKSFDLISHNRTYHFQAEDEQDYVAWISVLTNSKEEALTMAFRGEQSAGENSLEDLTKAIIEDVQRLPGNDICCDCGSSEPTWLSTNLGILTCIECSGIHREMGVHISRIQSLELDKLGTSELLLAKNVGNNSFNDIMEANLPSPSPKPTPSSDMTVRKEYITAKYVDHRFSRKTCSTSSAKLNELLEAIKSRDLLALIQVYAEGVELMEPLLEPGQELGETALHLAVRTADQTSLHLVDFLVQNCGNLDKQTALGNTVLHYCSMYSKPECLKLLLRSKPTVDIVNQAGETALDIAKRLKATQCEDLLSQAKSGKFNPHVHVEYEWNLRQEEIDESDDDLDDK
modifications: His10 tag
amount of ASAP1 necessary to hydrolyze 50% of the GTP bound to Arf (C50) (myrArf1·GTP): 1 µM
